In ChEMBL document CHEMBL3352779, “Synthesis and biological evaluation of 4-aza-2,3-dihydropyridophenanthrolines as tubulin polymerization inhibitors” (Bioorg Med Chem Lett, 2014):
Calls of active or inactive are those of the source. The rule behind the calls is not given here.

Assays:
MiaPaCa = test: (§1) Antiproliferative activity against human MiaPaCa cells after 48 hrs by SRB assay; type: functional
Procedure, shortened: (§2)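 Sulforhodamine B growth assay run on MIAPACA, MCF-7 and HeLa human cancer lines, with etoposide and podophyllotoxin as positive controls. Potency expressed as GI₅₀.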

HeLa [1] = test: Antiproliferative activity against human HeLa cells after 48 hrs by SRB assay; type: functional; procedure, shortened: as §2
MCF7 = test: Antiproliferative activity against human MCF7 cells after 48 hrs by SRB assay; type: functional; procedure, shortened: as §2
[2] = as §1; type: functional; conditions: MIA PaCa-2, 48 h; procedure, shortened: as §2
Tubulin (Homo sapiens) [3] = target: T1, Tubulin (Homo sapiens) (UniProt P68371+Q9H4B7+P0DPH7+P68366+Q13509+Q71U36+P04350+Q3ZCM7+P07437+P68363+Q9BQE3+Q6PEY2+Q13885+Q9BVA1+Q9BUF5); test: Induction of tubulin polymerization in human HeLa cells assessed as increase of tubulin polymerized fraction at 5 uM after 24 hrs by immunoblot analysis; type: cell-based
Procedure, shortened: (§3)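 HeLa cells treated at 5 µM for 24 h, then permeabilized. Soluble and polymerized tubulin fractions collected separately and analysed by immunoblotting, with DMSO-treated cells as control.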

Tubulin (Homo sapiens) [4] = target: T1, Tubulin (Homo sapiens); test: Inhibition of tubulin polymerization in human HeLa cells assessed as increase of tubulin soluble fraction at 5 uM after 24 hrs by immunoblot analysis; type: cell-based; procedure, shortened: as §3
HeLa [5] = test: Disruption of microtubule network in human HeLa cells at 5 uM after 24 hrs by immunohistochemistry; type: cell-based
Procedure, shortened: (§4)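 HeLa cells exposed to 5 µM for 24 h, then fixed and stained with anti-tubulin antibody, with DAPI counterstain. Merged tubulin/DAPI fluorescence images examined for microtubule network and nuclear condensation.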

HeLa [6] = test: Cell cycle arrest in human HeLa cells assessed as accumulation of cells at G2/M phase at 5 uM after 24 hrs by FACS analysis (Rvb =33.25 %); type: functional
Tubulin = Tubulin (Bos taurus, UniProt Q6B856+Q862L2+Q862F3); test: Inhibition of bovine brain tubulin polymerization measured for 1 hr at 1 min intervals by fluorescence assay
HeLa [7] = test: Mitotic arrest in human HeLa cells assessed as cell rounding at 5 uM after 24 hrs by immunohistochemistry; type: functional, cell-based; procedure, shortened: as §4

**Q.** Which results are given for O=C1OCC2=C1C(c1cc(F)c(F)c(F)c1)c1c(c3cccnc3c3ncccc13)N2 (stereo not given)?
**A.** GI50 (MiaPaCa): inactive; GI50 (HeLa [1]): 2.5 µM; GI50 (MCF7): inactive

**Q.** For O=C1OCC2=C1C(c1ccc(O)c(Cl)c1)c1c(c3cccnc3c3ncccc13)N2 (stereo not given), which GI50 [2] is on record?
**A.** 0.9 µM

**Q.** What about the GI50 (HeLa [1]) of the same molecule?
**A.** 0.3 µM

**Q.** What about the GI50 (MCF7; MCF7, 48 h) of the same molecule?
**A.** 7.7 µM

**Q.** For CC(=O)O[C@H]1C(=O)[C@@]2(C)[C@H]([C@H](OC(=O)c3ccccc3)[C@]3(O)C[C@H](OC(=O)[C@H](O)[C@@H](NC(=O)c4ccccc4)c4ccccc4)C(C)=C1C3(C)C)[C@]1(OC(C)=O)CO[C@@H]1C[C@@H]2O, which Activity (Tubulin (Homo sapiens) [3]) is on record?
**A.** Active

**Q.** With COc1cc(C2C3=C(COC3=O)Nc3c2c2cccnc2c2ncccc32)cc(OC)c1O (stereo not given) as the molecule, how does the GI50 [2] read?
**A.** 0.1 µM

**Q.** And the GI50 (HeLa [1])?
**A.** 1.7 µM

**Q.** And the GI50 (MCF7; MCF7, 48 h)?
**A.** 2.1 µM

**Q.** What does the source list for COc1ccc(C2C3=C(COC3=O)Nc3c2c2cccnc2c2ncccc32)c(O)c1 (stereo not given)?
**A.** GI50 [2]: 9.8 µM; GI50 (HeLa [1]): 7 µM; GI50 (MCF7; MCF7, 48 h): 9.7 µM

**Q.** For COc1cc([C@@H]2c3cc4c(cc3[C@H](O)[C@H]3COC(=O)[C@H]23)OCO4)cc(OC)c1OC [PODOFILOX], which GI50 [2] is on record?
**A.** 0.5 µM

**Q.** What about the GI50 (HeLa [1]) of the same molecule?
**A.** 0.71 µM

**Q.** And the GI50 (MCF7; MCF7, 48 h)?
**A.** 0.23 µM

**Q.** And the inhibition (Tubulin (Homo sapiens) [4])?
**A.** Active

**Q.** With COc1ccc(C2C3=C(COC3=O)Nc3c2c2cccnc2c2ncccc32)c(OC)c1OC (stereo not given) as the molecule, how does the GI50 [2] read?
**A.** 3.7 µM

**Q.** What about the GI50 (HeLa [1]) of the same molecule?
**A.** 0.16 µM

**Q.** What about the GI50 (MCF7; MCF7, 48 h) of the same molecule?
**A.** 8.2 µM

**Q.** What does the source list for O=C1OCC2=C1C(c1cc(Br)ccc1O)c1c(c3cccnc3c3ncccc13)N2 (stereo not given)?
**A.** GI50 [2]: 5.4 µM; GI50 (HeLa [1]): 1.76 µM; GI50 (MCF7; MCF7, 48 h): 9.2 µM

**Q.** What does the source list for O=C1OCC2=C1C(c1cc(Cl)ccc1O)c1c(c3cccnc3c3ncccc13)N2 (stereo not given)?
**A.** GI50 (MiaPaCa): inactive; GI50 (HeLa [1]): 0.3 µM; GI50 (MCF7): inactive

**Q.** For O=C1OCC2=C1C(c1ccc(C(F)(F)F)cc1)c1c(c3cccnc3c3ncccc13)N2 (stereo not given), which GI50 [2] is on record?
**A.** 0.7 µM

**Q.** What about the GI50 (HeLa [1]) of the same molecule?
**A.** 2.6 µM

**Q.** And the GI50 (MCF7; MCF7, 48 h)?
**A.** 0.06 µM

**Q.** What does the source list for O=C1OCC2=C1C(c1ccc(F)cc1)c1c(c3cccnc3c3ncccc13)N2 (stereo not given)?
**A.** GI50 (MiaPaCa): inactive; GI50 (HeLa [1]): 0.15 µM; GI50 (MCF7): inactive

**Q.** For COc1cc(C2C3=C(COC3=O)Nc3c2c2cccnc2c2ncccc32)cc(OC)c1OC (stereo not given), which GI50 [2] is on record?
**A.** 2.8 µM

**Q.** What about the GI50 (HeLa [1]) of the same molecule?
**A.** 0.1 µM

**Q.** And the GI50 (MCF7; MCF7, 48 h)?
**A.** 1.7 µM

**Q.** Which Activity (HeLa [5]) does the source give for COc1ccc(F)c(C2C3=C(COC3=O)Nc3c2c2cccnc2c2ncccc32)c1 (stereo not given) here?
**A.** Active

**Q.** What about the GI50 [2] of the same molecule?
**A.** 0.02 µM

**Q.** What about the GI50 (HeLa [1]) of the same molecule?
**A.** < 0.01 µM

**Q.** What about the Activity (HeLa [6]) of the same molecule?
**A.** 82.04%

**Q.** And the IC50 (Tubulin)?
**A.** 0.83 µM

**Q.** What about the GI50 (MCF7; MCF7, 48 h) of the same molecule?
**A.** 0.01 µM

**Q.** And the Activity (HeLa [7])?
**A.** Active

**Q.** What about the inhibition (Tubulin (Homo sapiens) [4]) of the same molecule?
**A.** Active

**Q.** What does the source list for COc1cc([C@@H]2c3cc4c(cc3[C@@H](O[C@@H]3O[C@@H]5CO[C@@H](C)O[C@H]5[C@H](O)[C@H]3O)[C@H]3COC(=O)[C@H]23)OCO4)cc(OC)c1O [ETOPOSIDE]?
**A.** GI50 [2]: 1.3 µM; GI50 (HeLa [1]): 0.64 µM; GI50 (MCF7; MCF7, 48 h): 0.25 µM

**Q.** What does the source list for COc1ccc(C2C3=C(COC3=O)Nc3c2c2cccnc2c2ncccc32)cc1F (stereo not given)?
**A.** GI50 [2]: 1.2 µM; GI50 (HeLa [1]): 0.8 µM; GI50 (MCF7; MCF7, 48 h): 6.4 µM

**Q.** For Cc1cccc(C2C3=C(COC3=O)Nc3c2c2cccnc2c2ncccc32)c1O (stereo not given), which GI50 [2] is on record?
**A.** 0.5 µM

**Q.** And the GI50 (HeLa [1])?
**A.** 0.2 µM

**Q.** What about the GI50 (MCF7; MCF7, 48 h) of the same molecule?
**A.** 10.3 µM

**Q.** With COc1ccc(OC)c(C2C3=C(COC3=O)Nc3c2c2cccnc2c2ncccc32)c1 (stereo not given) as the molecule, how does the GI50 [2] read?
**A.** 0.1 µM

**Q.** And the GI50 (HeLa [1])?
**A.** < 0.01 µM

**Q.** And the Activity (HeLa [6])?
**A.** 73.77%

**Q.** What about the IC50 (Tubulin) of the same molecule?
**A.** 2 µM

**Q.** And the GI50 (MCF7; MCF7, 48 h)?
**A.** 8.4 µM

**Q.** For COc1ccc(C2C3=C(COC3=O)Nc3c2c2cccnc2c2ncccc32)cc1OC (stereo not given), which GI50 [2] is on record?
**A.** 5.9 µM

**Q.** And the GI50 (HeLa [1])?
**A.** 0.04 µM

**Q.** What about the GI50 (MCF7; MCF7, 48 h) of the same molecule?
**A.** 4.6 µM

**Q.** Which GI50 [2] does the source give for O=C1OCC2=C1C(c1ccc(O)c(Br)c1)c1c(c3cccnc3c3ncccc13)N2 (stereo not given) here?
**A.** 2 µM

**Q.** What about the GI50 (HeLa [1]) of the same molecule?
**A.** < 0.01 µM

**Q.** And the GI50 (MCF7; MCF7, 48 h)?
**A.** 7.6 µM

**Q.** What does the source list for O=C1OCC2=C1C(c1ccc(F)c(F)c1)c1c(c3cccnc3c3ncccc13)N2 (stereo not given)?
**A.** Activity (HeLa [5]): Active; GI50 [2]: 0.5 µM; GI50 (HeLa [1]): 0.03 µM; Activity (HeLa [6]): 76.44%; IC50 (Tubulin): 0.92 µM; GI50 (MCF7; MCF7, 48 h): < 0.01 µM; Activity (HeLa [7]): Active; inhibition (Tubulin (Homo sapiens) [4]): Active

**Q.** Which GI50 [2] does the source give for COc1ccc(C2C3=C(COC3=O)Nc3c2c2cccnc2c2ncccc32)cc1 (stereo not given) here?
**A.** 3.4 µM

**Q.** What about the GI50 (HeLa [1]) of the same molecule?
**A.** 4.2 µM

**Q.** What about the GI50 (MCF7; MCF7, 48 h) of the same molecule?
**A.** 4.6 µM

**Q.** With O=C1OCC2=C1C(c1cccc(Cl)c1)c1c(c3cccnc3c3ncccc13)N2 (stereo not given) as the molecule, how does the GI50 [2] read?
**A.** 13.6 µM

**Q.** And the GI50 (HeLa [1])?
**A.** inactive

**Q.** What about the GI50 (MCF7) of the same molecule?
**A.** inactive

**Q.** What does the source list for Cc1ccc(O)c(C2C3=C(COC3=O)Nc3c2c2cccnc2c2ncccc32)c1 (stereo not given)?
**A.** GI50 [2]: 1.9 µM; GI50 (HeLa [1]): 0.6 µM; GI50 (MCF7): inactive
